# Measured values from the M2OR odorant receptor database.
# Substitutions are numbered along the chain they refer to.
# Experiments:
# Settings in all cases: stereoisomer not certain
# A0A140T8K4 = system: T1, A0A140T8K4
# T1 sequence (whole entry): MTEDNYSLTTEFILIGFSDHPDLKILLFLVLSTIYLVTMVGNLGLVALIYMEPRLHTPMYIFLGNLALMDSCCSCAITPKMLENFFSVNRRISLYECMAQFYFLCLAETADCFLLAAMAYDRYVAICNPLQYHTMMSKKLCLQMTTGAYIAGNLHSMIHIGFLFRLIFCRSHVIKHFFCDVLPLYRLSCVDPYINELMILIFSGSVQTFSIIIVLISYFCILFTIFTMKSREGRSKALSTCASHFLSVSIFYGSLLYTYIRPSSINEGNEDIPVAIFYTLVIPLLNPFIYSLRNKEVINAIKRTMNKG
# Outline: (§1)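 Whether a receptor–molecule pair is responsive (active) rests on the original authors' judgment that its measured signal was statistically different from baseline. Pairs without that judgment are non-responsive (inactive). Sources used varied assay methods, commonly transient luciferase assays in mammalian cell lines.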
# A0A2J8MY22 = system: T2, A0A2J8MY22
# T2 sequence (whole entry): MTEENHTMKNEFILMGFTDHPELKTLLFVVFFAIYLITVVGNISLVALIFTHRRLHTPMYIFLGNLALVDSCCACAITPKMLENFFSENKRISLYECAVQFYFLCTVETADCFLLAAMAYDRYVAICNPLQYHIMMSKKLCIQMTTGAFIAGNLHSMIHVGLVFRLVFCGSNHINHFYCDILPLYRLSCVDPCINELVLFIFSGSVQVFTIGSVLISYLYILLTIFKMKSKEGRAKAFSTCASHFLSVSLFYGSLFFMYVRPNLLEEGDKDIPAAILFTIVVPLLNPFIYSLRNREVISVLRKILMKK
# Outline: as §1
# A0A2R8ZIW4 = system: T3, A0A2R8ZIW4
# T3 sequence (whole entry): T2 sequence (whole entry) with V39I, I280V
# Outline: as §1
# A0A3Q7SVK8 = system: T4, A0A3Q7SVK8
# T4 sequence (whole entry): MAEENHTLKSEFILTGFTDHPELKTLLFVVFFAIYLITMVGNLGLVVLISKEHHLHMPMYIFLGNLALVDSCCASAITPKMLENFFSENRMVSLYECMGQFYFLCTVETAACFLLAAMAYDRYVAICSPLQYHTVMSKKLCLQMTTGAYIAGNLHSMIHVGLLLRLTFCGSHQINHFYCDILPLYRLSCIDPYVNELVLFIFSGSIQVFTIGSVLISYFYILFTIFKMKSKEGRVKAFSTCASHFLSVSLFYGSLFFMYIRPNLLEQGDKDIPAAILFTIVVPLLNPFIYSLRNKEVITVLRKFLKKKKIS
# Outline: as §1
# A0A6P3DZI2 = system: T5, A0A6P3DZI2
# T5 sequence (whole entry): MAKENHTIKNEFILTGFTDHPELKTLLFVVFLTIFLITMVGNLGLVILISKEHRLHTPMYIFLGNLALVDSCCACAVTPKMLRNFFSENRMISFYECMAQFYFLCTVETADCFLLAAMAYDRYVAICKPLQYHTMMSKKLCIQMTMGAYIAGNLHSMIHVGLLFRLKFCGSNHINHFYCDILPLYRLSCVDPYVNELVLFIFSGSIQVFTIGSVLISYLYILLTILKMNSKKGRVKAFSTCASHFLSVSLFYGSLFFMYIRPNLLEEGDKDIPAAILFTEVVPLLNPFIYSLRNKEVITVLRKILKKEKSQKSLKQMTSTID
# Outline: as §1
# A0A6P6H1F7 = system: T6, A0A6P6H1F7
# T6 sequence (whole entry): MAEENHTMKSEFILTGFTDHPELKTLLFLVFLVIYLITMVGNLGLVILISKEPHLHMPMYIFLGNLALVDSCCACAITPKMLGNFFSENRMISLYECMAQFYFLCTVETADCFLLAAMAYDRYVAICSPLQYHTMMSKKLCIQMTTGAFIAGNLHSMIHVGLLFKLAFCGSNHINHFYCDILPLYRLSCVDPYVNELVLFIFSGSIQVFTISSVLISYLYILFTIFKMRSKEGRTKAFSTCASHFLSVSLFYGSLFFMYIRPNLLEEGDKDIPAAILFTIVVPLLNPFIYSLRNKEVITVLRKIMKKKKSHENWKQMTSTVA
# Outline: as §1
# O10A2 H43R H207R K258T = system: T7, O10A2 H43R H207R K258T
# T7 sequence (whole entry): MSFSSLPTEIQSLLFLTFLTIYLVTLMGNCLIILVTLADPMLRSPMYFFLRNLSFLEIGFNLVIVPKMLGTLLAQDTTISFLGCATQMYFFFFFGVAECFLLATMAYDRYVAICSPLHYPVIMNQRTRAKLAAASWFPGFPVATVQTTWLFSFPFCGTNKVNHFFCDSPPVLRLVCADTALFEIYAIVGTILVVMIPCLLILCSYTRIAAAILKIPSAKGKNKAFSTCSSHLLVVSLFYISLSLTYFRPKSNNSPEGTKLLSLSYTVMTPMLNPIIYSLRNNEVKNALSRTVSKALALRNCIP
# Outline: as §1
# O10A3 C8G = system: T8, O10A3 C8G
# T8 sequence (whole entry): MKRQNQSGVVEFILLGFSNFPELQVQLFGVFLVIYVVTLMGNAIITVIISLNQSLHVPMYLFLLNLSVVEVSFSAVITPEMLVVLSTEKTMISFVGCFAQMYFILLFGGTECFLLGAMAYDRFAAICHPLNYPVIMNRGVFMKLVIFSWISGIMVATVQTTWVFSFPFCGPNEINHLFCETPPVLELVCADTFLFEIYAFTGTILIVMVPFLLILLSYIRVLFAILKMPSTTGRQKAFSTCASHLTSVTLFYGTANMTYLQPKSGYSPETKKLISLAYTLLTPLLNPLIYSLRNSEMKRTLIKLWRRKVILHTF
# Outline: as §1
# O10A6 = system: T9, O10A6
# T9 sequence (whole entry): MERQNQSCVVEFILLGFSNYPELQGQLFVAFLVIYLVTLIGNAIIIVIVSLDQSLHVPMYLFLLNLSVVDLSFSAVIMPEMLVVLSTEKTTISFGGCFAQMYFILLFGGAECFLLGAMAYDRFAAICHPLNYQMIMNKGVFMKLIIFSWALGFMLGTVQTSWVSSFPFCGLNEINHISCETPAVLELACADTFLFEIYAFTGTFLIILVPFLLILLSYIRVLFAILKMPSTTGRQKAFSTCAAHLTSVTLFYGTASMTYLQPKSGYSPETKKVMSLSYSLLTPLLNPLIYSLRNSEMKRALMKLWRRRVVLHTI
# Outline: as §1
# O10AD G65C = system: T10, O10AD G65C
# T10 sequence (whole entry): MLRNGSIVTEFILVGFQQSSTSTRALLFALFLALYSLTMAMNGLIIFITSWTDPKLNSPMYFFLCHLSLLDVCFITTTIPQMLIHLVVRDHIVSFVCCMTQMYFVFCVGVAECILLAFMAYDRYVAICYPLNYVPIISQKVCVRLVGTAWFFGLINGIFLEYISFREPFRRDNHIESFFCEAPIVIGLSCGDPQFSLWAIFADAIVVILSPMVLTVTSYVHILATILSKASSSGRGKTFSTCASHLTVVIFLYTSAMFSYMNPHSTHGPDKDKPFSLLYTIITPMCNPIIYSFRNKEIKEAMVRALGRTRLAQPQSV
# Outline: as §1
# O10D3 V134A R197K = system: T11, O10D3 V134A R197K
# T11 sequence (whole entry): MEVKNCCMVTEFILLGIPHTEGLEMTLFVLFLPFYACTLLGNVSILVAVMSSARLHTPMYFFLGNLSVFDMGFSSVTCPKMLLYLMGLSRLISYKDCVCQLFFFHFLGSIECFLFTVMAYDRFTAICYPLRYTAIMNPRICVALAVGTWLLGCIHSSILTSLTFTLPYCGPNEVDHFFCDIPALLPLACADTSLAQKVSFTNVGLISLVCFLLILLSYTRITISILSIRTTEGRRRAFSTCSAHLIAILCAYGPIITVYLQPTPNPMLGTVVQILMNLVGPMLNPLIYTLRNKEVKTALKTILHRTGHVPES
# Outline: as §1
# O10G4 L24P V195E = system: T12, O10G4 L24P V195E
# T12 sequence (whole entry): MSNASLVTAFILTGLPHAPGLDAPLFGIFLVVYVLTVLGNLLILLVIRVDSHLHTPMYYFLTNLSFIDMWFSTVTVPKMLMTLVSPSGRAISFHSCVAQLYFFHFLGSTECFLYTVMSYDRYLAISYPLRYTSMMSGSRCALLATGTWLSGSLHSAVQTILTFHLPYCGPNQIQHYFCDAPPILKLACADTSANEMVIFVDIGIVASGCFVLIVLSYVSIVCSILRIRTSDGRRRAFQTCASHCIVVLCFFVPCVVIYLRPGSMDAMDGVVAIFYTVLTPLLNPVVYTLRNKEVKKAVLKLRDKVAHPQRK
# Outline: as §1
# O10G7 A18V P19Q G20A = system: T13, O10G7 A18V P19Q G20A
# T13 sequence (whole entry): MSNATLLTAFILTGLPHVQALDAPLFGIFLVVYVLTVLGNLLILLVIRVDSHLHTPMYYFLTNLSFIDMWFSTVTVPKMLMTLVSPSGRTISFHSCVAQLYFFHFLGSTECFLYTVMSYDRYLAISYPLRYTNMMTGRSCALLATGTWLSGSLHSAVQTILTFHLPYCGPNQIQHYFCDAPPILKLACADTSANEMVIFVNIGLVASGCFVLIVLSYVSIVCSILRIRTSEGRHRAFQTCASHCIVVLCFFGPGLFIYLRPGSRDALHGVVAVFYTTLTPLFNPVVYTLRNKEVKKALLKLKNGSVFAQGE
# Outline: as §1
# O10G7 I28V = system: T14, O10G7 I28V
# T14 sequence (whole entry): T13 sequence (whole entry) with V18A, Q19P, A20G, I28V
# Outline: as §1
# A0A140T8K0 = system: T15, A0A140T8K0
# T15 sequence (whole entry): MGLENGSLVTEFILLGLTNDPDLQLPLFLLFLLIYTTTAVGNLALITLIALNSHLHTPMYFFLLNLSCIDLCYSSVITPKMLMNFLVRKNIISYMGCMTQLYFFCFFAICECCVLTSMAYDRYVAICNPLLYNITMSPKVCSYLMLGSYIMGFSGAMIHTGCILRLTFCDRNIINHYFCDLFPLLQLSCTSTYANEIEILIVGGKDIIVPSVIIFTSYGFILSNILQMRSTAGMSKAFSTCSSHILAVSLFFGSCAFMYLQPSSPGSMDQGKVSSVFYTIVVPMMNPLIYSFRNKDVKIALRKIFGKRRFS
# Outline: as §1
# A0A1L1SVG7 = system: T16, A0A1L1SVG7
# T16 sequence (whole entry): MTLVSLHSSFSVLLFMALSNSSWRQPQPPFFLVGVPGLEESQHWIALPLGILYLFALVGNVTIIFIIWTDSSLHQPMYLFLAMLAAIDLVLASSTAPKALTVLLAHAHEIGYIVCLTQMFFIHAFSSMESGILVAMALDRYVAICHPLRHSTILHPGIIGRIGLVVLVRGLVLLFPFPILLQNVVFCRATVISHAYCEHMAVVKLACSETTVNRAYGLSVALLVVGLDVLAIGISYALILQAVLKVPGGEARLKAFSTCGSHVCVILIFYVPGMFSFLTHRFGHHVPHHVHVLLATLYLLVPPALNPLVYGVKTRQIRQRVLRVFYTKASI
# Outline: as §1
# 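Further: active if original authors judged signal statistically different from baseline.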
compound,measurement,setting,value
CCc1nccnc1OC,odorant receptor agonist call,A0A140T8K4,inactive
same,odorant receptor agonist call,A0A2J8MY22,active
same,odorant receptor agonist call,A0A2R8ZIW4,active
same,odorant receptor agonist call,A0A3Q7SVK8,active
same,odorant receptor agonist call,A0A6P3DZI2,inactive
same,odorant receptor agonist call,A0A6P6H1F7,active
CCCCCCC=CCCC=O,odorant receptor agonist call,O10A2 H43R H207R K258T,inactive
same,odorant receptor agonist call,O10A3 C8G,inactive
same,odorant receptor agonist call,O10A6,active
same,odorant receptor agonist call,O10AD G65C,inactive
same,odorant receptor agonist call,O10D3 V134A R197K,inactive
same,odorant receptor agonist call,O10G4 L24P V195E,inactive
same,odorant receptor agonist call,O10G7 A18V P19Q G20A,inactive
same,odorant receptor agonist call,O10G7 I28V,inactive
CCC(C)c1nccnc1OC (stereo not drawn),odorant receptor agonist call,A0A140T8K0,inactive
same,odorant receptor agonist call,A0A140T8K4,inactive
same,odorant receptor agonist call,A0A2J8MY22,active
same,odorant receptor agonist call,A0A2R8ZIW4,active
same,odorant receptor agonist call,A0A3Q7SVK8,active
same,odorant receptor agonist call,A0A6P3DZI2,inactive
same,odorant receptor agonist call,A0A6P6H1F7,active
CCCCCCC(=O)[O-].[H+],odorant receptor agonist call,A0A140T8K4,inactive
same,odorant receptor agonist call,A0A1L1SVG7,inactive
CC1CCc2nccnc21 (stereo not drawn),odorant receptor agonist call,A0A140T8K4,inactive
same,odorant receptor agonist call,A0A2J8MY22,active
same,odorant receptor agonist call,A0A2R8ZIW4,active
same,odorant receptor agonist call,A0A3Q7SVK8,active
same,odorant receptor agonist call,A0A6P3DZI2,inactive
same,odorant receptor agonist call,A0A6P6H1F7,active
Cc1cnc(C)cn1,odorant receptor agonist call,A0A140T8K4,inactive
same,odorant receptor agonist call,A0A2J8MY22,active
same,odorant receptor agonist call,A0A2R8ZIW4,active
same,odorant receptor agonist call,A0A3Q7SVK8,active
same,odorant receptor agonist call,A0A6P3DZI2,inactive
same,odorant receptor agonist call,A0A6P6H1F7,active
O=c1ccc2ccccc2o1,odorant receptor agonist call,A0A140T8K4,inactive
same,odorant receptor agonist call,A0A1L1SVG7,inactive
COc1nccnc1CC(C)C,odorant receptor agonist call,A0A140T8K4,inactive
same,odorant receptor agonist call,A0A2J8MY22,active
same,odorant receptor agonist call,A0A2R8ZIW4,active
same,odorant receptor agonist call,A0A3Q7SVK8,active
same,odorant receptor agonist call,A0A6P3DZI2,inactive
same,odorant receptor agonist call,A0A6P6H1F7,active
